13 molecules from ChEMBL document CHEMBL1833926, “Bicyclic heteroaryl inhibitors of stearoyl-CoA desaturase: from systemic to liver-targeting inhibitors” (Bioorg Med Chem Lett, 2011) can be followed below.

The structures appear in SMILES notation. The source made the active and inactive calls. The calls are words filed in the database; no cut-off is given here. Some results are limits rather than exact numbers.

The first data set deals with Acyl-CoA (8-3)-desaturase (Homo sapiens) (UniProt O60427). Kind of data set: Inhibition of delta-5 desaturase.
Chain of Acyl-CoA (8-3)-desaturase (Homo sapiens) (O60427 whole entry, looked up): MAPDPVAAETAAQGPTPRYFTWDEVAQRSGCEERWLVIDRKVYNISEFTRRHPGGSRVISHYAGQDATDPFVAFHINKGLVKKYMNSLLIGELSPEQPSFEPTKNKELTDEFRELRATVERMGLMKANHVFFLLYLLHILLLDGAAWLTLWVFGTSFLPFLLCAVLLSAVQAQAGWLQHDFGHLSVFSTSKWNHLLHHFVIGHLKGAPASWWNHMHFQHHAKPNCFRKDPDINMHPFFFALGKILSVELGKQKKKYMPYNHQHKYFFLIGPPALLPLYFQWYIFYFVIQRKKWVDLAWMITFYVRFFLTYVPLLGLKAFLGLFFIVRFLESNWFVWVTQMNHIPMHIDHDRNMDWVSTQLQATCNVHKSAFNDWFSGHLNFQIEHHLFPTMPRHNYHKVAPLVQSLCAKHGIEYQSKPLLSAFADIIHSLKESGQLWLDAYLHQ
Settings: not given
`Fc1ccc(Br)c(OC2CCN(c3ncnc4[nH]cnc34)CC2)c1`: the inhibition result is “inactive”.
Still for that read-out and setting: for `Fc1ccc(Br)c(OC2CCN(c3nc4ccccc4s3)CC2)c1` the value was “inactive”; for `Nc1ncnc2[nH]c(N3CCC(Oc4ccccc4C(F)(F)F)CC3)nc12`, “inactive”; for `O=c1[nH]c(N2CCC(Oc3ccccc3C(F)(F)F)CC2)nc2[nH]cnc12`, “inactive”.
In the case of `FC(F)(F)c1ccccc1OC1CCN(c2ncc3nc[nH]c3n2)CC1`, the inhibition entry is “inactive”.

For the next data set, the target named is T1, Acyl-CoA desaturase 1 (Rattus norvegicus, UniProt P07308).
T1 sequence (P07308 whole entry): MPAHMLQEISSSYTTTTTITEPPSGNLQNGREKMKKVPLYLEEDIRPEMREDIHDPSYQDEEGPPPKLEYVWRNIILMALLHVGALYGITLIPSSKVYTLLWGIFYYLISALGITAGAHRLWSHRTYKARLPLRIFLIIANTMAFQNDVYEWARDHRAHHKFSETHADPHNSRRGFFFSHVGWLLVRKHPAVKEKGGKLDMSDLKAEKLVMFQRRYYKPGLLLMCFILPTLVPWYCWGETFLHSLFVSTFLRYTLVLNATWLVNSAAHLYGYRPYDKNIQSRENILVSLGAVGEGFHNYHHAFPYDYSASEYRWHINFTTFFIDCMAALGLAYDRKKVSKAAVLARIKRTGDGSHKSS
Description: Inhibition of SCD1 in rat Hep cells. The class given is cell-based.
Settings: not given
In outline:
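Whole-cell SCD1 inhibition measured in rat hepatocytes, which express OATP transporters, in the presence of 10% fetal bovine serum; IC50 determined.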
By IC50 is commonly meant the concentration that gives 50% inhibition. Read a low IC50 as inhibition by little substance. The molecule `O=C(O)COc1nc2cnc(N3CCC(Oc4cc(F)ccc4Br)CC3)nc2s1` came in with an IC50 of 348 nM.
As to `O=C(O)CNc1nc2cnc(N3CCC(Oc4cc(F)ccc4Br)CC3)nc2s1`, the IC50 is 158 nM.

Another data set addresses T2, Acyl-CoA 6-desaturase (Homo sapiens) (UniProt O95864).
T2 sequence (whole entry): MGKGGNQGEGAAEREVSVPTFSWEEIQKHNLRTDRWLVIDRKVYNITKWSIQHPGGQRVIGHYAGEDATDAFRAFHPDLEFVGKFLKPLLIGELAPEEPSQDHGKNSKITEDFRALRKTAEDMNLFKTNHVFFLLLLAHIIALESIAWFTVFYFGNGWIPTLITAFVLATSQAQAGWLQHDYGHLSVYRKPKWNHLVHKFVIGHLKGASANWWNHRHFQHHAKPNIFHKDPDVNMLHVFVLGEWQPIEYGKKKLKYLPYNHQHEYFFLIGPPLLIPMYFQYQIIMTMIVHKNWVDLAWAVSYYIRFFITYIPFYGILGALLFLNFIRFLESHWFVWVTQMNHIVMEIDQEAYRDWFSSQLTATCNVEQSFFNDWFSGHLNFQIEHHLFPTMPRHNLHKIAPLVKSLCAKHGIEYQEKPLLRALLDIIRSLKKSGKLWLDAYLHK
Description: Inhibition of delta-6 desaturase.
Settings: not given
Consider `Fc1ccc(Br)c(OC2CCN(c3ncnc4[nH]cnc34)CC2)c1`, for which the inhibition entry was “inactive”.
Same read-out and setting: for `Fc1ccc(Br)c(OC2CCN(c3nc4ccccc4s3)CC2)c1` the value was “inactive”.
The same measure, in the same setting: for `Nc1ncnc2[nH]c(N3CCC(Oc4ccccc4C(F)(F)F)CC3)nc12` the value was “inactive”.
For `O=c1[nH]c(N2CCC(Oc3ccccc3C(F)(F)F)CC2)nc2[nH]cnc12`, the inhibition entry is “inactive”.
Still for that read-out and setting: under `FC(F)(F)c1ccccc1OC1CCN(c2ncc3nc[nH]c3n2)CC1` stands “inactive”.

The next data set concerns HepG2. Description: Ratio of IC50 for SCD1 in human HepG2 cells to IC50 for SCD1 in rat Hep cells. The class given is cell-based.
Settings: not given
In outline: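 Fold shift computed as hHepG2 whole-cell IC50 over rat hepatocyte IC50.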
For `O=C(O)COc1nc2cnc(N3CCC(Oc4cc(F)ccc4Br)CC3)nc2s1`, the Ratio IC50 is less than 1.
On the same count and under the same terms, under `O=C(O)CNc1nc2cnc(N3CCC(Oc4cc(F)ccc4Br)CC3)nc2s1` stands 1.

Test system in another data set: not listed separately
Kind of data set: Drug uptake in C57BL/6 mouse liver at 10 mg/kg, po after 6 hrs. The conditions noted are these: read-out: Drug uptake. The class given is ADME, organism-based, C57BL6. Further details: dose 10 mg/kg, route oral. In outline:
(§1)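 Single oral dose of 10 mg/kg in 0.5% methocel given to C57BL6 mice on normal chow. Drug levels measured 6 h post-dose in liver, white adipose, skin and Harderian glands. Liver/tissue fold selectivity taken from these levels.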
With `O=c1[nH]c2cnc(N3CCC(Oc4ccccc4C(F)(F)F)CC3)nc2[nH]1`, the concentration at 6 h stood at 24.7 µM.

Test system in a further data set: not listed separately
Description: Ratio of drug uptake in liver to adipose tissue in C57BL/6 mouse at 10 mg/kg, po after 6 hrs. The class given is ADME, organism-based, C57BL6. The conditions noted are these: in vivo. On the set-up: dose 10 mg/kg, route oral. In outline: as §1
Consider `O=c1[nH]c2cnc(N3CCC(Oc4ccccc4C(F)(F)F)CC3)nc2[nH]1`, for which the Ratio is recorded as 3.6.
For `O=C(O)COc1nc2cnc(N3CCC(Oc4cc(F)ccc4Br)CC3)nc2s1`, the Ratio is 173.
Regarding `O=C(O)CNc1nc2cnc(N3CCC(Oc4cc(F)ccc4Br)CC3)nc2s1`, the Ratio was 41.

Test system in another data set: not listed separately
Description: Plasma concentration in C57BL/6 mouse at 30 mg/kg, po after 3 hrs. Further details: dose 30 mg/kg, route oral.
Settings: not given
The class given is ADME, organism-based, C57BL6. The method in brief:
(§2)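 Drug levels in liver and plasma measured in the mouse liver PD study. C57BL6 mice on a high carbohydrate diet received an oral dose in 0.5% methocel. Samples were taken 3 h post-dose, with livers harvested 2 h after iv [1-14C]-stearic acid tracer.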
In turn, `O=C(O)CNc1nc2cnc(N3CCC(Oc4cc(F)ccc4Br)CC3)nc2s1` registered a concentration at 3 h of 0.2 µM.

Test system in a further data set: not listed separately
Kind of data set: Ratio of drug uptake in liver to skin in C57BL/6 mouse liver at 10 mg/kg, po after 6 hrs. The class given is ADME, organism-based, C57BL6. On the set-up: dose 10 mg/kg, route oral. The conditions noted are these: in vivo. The method in brief:
as §1
Turning to `O=c1[nH]c2cnc(N3CCC(Oc4ccccc4C(F)(F)F)CC3)nc2[nH]1`, the Ratio came out at 4.4.
For the molecule `O=C(O)COc1nc2cnc(N3CCC(Oc4cc(F)ccc4Br)CC3)nc2s1`, the Ratio came out at 403.
Take `O=C(O)CNc1nc2cnc(N3CCC(Oc4cc(F)ccc4Br)CC3)nc2s1`: the Ratio was 145.

Another data set concerns Mus musculus. Kind of data set: Inhibition of SCD1 activity in high carbohydrate diet fed C57BL/6 mouse assessed as reduction in conversion of [1-14C]stearic acid to [1-14C]oleic acid at 30 mg/kg, po after 3 hrs. The class given is functional. Conditions: C57BL6, 3 h. In outline: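 Mouse liver PD assay in C57BL6 mice on a high carbohydrate diet, n = 5/group. Compound given orally in 0.5% methocel. At 1 h, [1-14C]-stearic acid in 60% aqueous PEG 200 given iv. Livers harvested 2 h after tracer. Lipids hydrolyzed; SCD1 activity index = 14C-oleic/14C-stearic acid ratio.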
Usually inhibition in vivo stands for the share of the control response that was lost under treatment. On to `O=C(O)CNc1nc2cnc(N3CCC(Oc4cc(F)ccc4Br)CC3)nc2s1`, for which the inhibition in vivo at 30 mg/kg turned out to be 72%.

Test system in a further data set: not listed separately
Kind of data set: Ratio of drug uptake in liver to harderian glands in C57BL/6 mouse at 10 mg/kg, po after 6 hrs. Type of data set: ADME, organism-based, C57BL6. Further details: dose 10 mg/kg, route oral. Conditions: in vivo. The method in brief:
as §1
`O=c1[nH]c2cnc(N3CCC(Oc4ccccc4C(F)(F)F)CC3)nc2[nH]1`: the Ratio is reported as 0.8.
Turning to `O=C(O)COc1nc2cnc(N3CCC(Oc4cc(F)ccc4Br)CC3)nc2s1`, the Ratio was found to be 3.
On the same count and under the same terms, for `O=C(O)CNc1nc2cnc(N3CCC(Oc4cc(F)ccc4Br)CC3)nc2s1` the value was 21.

A further data set deals with T1, Acyl-CoA desaturase 1. Kind of data set: Inhibition of rat SCD1 in rat liver microsome.
Settings: not given
On the technique in general: Liver microsomes are vesicles of endoplasmic reticulum, rich in cytochrome P450 enzymes.
In turn, `O=c1[nH]c2cnc(N3CCC(Oc4ccccc4C(F)(F)F)CC3)nc2[nH]1` gave an IC50 of 38 nM.
`O=C(O)COc1nc2cnc(N3CCC(Oc4cc(F)ccc4Br)CC3)nc2s1` yielded a concentration for half-maximal inhibition (IC50) of 7 nM.
Take `O=C(O)CNc1nc2cnc(N3CCC(Oc4cc(F)ccc4Br)CC3)nc2s1`: the IC50 worked out at 4 nM.
As to `FC(F)(F)c1ccccc1OC1CCN(c2ncc3[nH]cnc3n2)CC1`, the IC50 was determined as 10 nM.
Still for that read-out and setting: for `Fc1ccc(Br)c(OC2CCN(c3nc4ccccc4s3)CC2)c1` the value was 477 nM; for `O=c1[nH]c(N2CCC(Oc3ccccc3C(F)(F)F)CC2)nc2[nH]cnc12`, 97 nM; for `FC(F)(F)c1ccccc1OC1CCN(c2ncnc3nc[nH]c23)CC1`, 10 nM.
With `Fc1ccc(Br)c(OC2CCN(c3ncnc4nc[nH]c34)CC2)c1`, the IC50 was determined as 1 nM.
Still for that read-out and setting: for `Fc1ccc(Br)c(OC2CCN(c3ncc4[nH]cnc4n3)CC2)c1` the value was 3 nM.

Test system in a further data set: not listed separately
Kind of data set: Drug uptake in C57BL/6 mouse liver at 30 mg/kg, po after 3 hrs. Type of data set: ADME, organism-based, C57BL6. Further details: dose 30 mg/kg, route oral. Conditions: read-out: Drug uptake. In outline:
as §2
Turning to `O=C(O)CNc1nc2cnc(N3CCC(Oc4cc(F)ccc4Br)CC3)nc2s1`, the concentration at 3 h worked out at 4.1 µM.

The next data set has as its target T3, Stearoyl-CoA desaturase (Homo sapiens, UniProt O00767).
T3 sequence (O00767 whole entry): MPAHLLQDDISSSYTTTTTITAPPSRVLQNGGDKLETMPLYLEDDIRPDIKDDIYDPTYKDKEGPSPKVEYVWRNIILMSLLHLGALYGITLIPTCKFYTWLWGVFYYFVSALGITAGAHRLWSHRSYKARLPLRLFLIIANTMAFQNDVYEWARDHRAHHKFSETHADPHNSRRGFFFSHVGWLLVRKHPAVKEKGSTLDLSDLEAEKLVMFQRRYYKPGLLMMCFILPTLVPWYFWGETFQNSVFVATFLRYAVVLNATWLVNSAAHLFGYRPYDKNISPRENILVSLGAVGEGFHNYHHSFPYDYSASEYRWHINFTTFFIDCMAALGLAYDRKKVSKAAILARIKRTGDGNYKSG
Description: Inhibition of SCD1 in human HepG2 cells. The class given is cell-based.
Settings: not given
On to `O=c1[nH]c2cnc(N3CCC(Oc4ccccc4C(F)(F)F)CC3)nc2[nH]1`, for which half-maximal inhibition (IC50) required 319 nM.
With `O=C(O)COc1nc2cnc(N3CCC(Oc4cc(F)ccc4Br)CC3)nc2s1`, inhibition was half-maximal at 53 nM (IC50).
Same read-out and setting: under `O=C(O)CNc1nc2cnc(N3CCC(Oc4cc(F)ccc4Br)CC3)nc2s1` stands 168 nM; under `FC(F)(F)c1ccccc1OC1CCN(c2ncc3[nH]cnc3n2)CC1`, 257 nM.
As for `Fc1ccc(Br)c(OC2CCN(c3nc4ccccc4s3)CC2)c1`, the IC50 came to 10600 nM.
Same read-out and setting: for `O=c1[nH]c(N2CCC(Oc3ccccc3C(F)(F)F)CC2)nc2[nH]cnc12` the value was 378 nM; for `FC(F)(F)c1ccccc1OC1CCN(c2ncnc3nc[nH]c23)CC1`, 48 nM; for `Fc1ccc(Br)c(OC2CCN(c3ncnc4nc[nH]c34)CC2)c1`, less than 39 nM.
Still for that read-out and setting: for `Fc1ccc(Br)c(OC2CCN(c3ncc4[nH]cnc4n3)CC2)c1` the value was 47 nM.

A further data set relates to HepG2. Description: Ratio of IC50 for SCD1 in human HepG2 cells to IC50 for rat SCD1. The class given is cell-based.
Settings: not given
In outline:
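Fold shift computed as hHepG2 whole-cell IC50 over the SCD1-induced rat liver microsomal enzyme IC50.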
On to `O=C(O)COc1nc2cnc(N3CCC(Oc4cc(F)ccc4Br)CC3)nc2s1`, for which the Ratio IC50 is 7.
Still for that read-out and setting: under `O=C(O)CNc1nc2cnc(N3CCC(Oc4cc(F)ccc4Br)CC3)nc2s1` stands 42.

Test system in the next data set: not listed separately
Kind of data set: AUC (0 to 24 hrs) in C57BL/6 mouse at 10 mg/kg, po. Type of data set: ADME, organism-based, C57BL6. Further details: time < 24 hr, dose 10 mg/kg, route oral. The conditions noted are these: whole blood. In outline: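 Oral gavage, 10 mg/kg in 0.5% methocel, to C57BL6 mice; whole blood exposure measured over 0–24 h as AUC.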
The AUC(0-t) is exposure summed from dosing to a finite time, without extrapolation to infinity. Lower therefore signals low exposure. As for `NC(=O)c1cnc(N2CCN(C(=O)c3ccccc3C(F)(F)F)CC2)s1`, the AUC(0-t) at 24 h is 11 µM·h.
